Experimental findings from ChEMBL document CHEMBL2417362, “Truncation of the peptide sequence in bifunctional ligands with mu and delta opioid receptor agonist and neurokinin 1 receptor antagonist activities” (Bioorg Med Chem Lett, 2013) are described below.

Active and inactive are the calls of the source. No cut-off for these calls is given here. Non-standard residues stand in square brackets, D forms with d. Residues, ends and D or L forms follow the SMILES beside them. *: point of attachment. OBzl(3,5-(CF3)2) = FC(F)(F)c1cc(CO*)cc(C(F)(F)F)c1

The target of assay [1] is Substance-P receptor (Cavia porcellus) (UniProt P30547). Kind of assay: Antagonist activity at NK1 receptor in guinea pig ileum assessed as inhibition of substance P-induced muscle contraction. Format: tissue-based.
The next assay addresses Substance-P receptor (Homo sapiens, UniProt P25103). The assay is described as follows: Displacement of [3H]substance P from human NK1 receptor expressed in CHO cells. The class given is cell-based. For orientation: Displacement assays read how much labelled ligand stays bound in the presence of the test substance.
Assay [2] has as its target Mu-type opioid receptor (Cavia porcellus) (UniProt P97266). Kind of assay: Agonist activity at mu opioid receptor in guinea pig ileum assessed as inhibition of electrically-stimulated muscle contraction at 1 uM. Format: tissue-based.
The test system of assay [3] is Rattus norvegicus. The assay is described as follows: Antiallodynic activity in po dosed spinal nerve ligated Sprague-Dawley rat assessed as attenuation of SNL-induced tactile allodynia. Format: functional, organism-based. In short, it runs like this:
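Spinal nerve ligated rats dosed orally; tactile (von Frey) and thermal hypersensitivity compared with vehicle.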

The subject of assay [4] is Rattus norvegicus. The assay is described as follows: Antiallodynic activity in intrathecally dosed spinal nerve ligated Sprague-Dawley rat assessed as attenuation of SNL-induced tactile allodynia. Format: functional, organism-based. A digest of the protocol:
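Spinal nerve ligated rats given intrathecal doses, expressed as µg/5 µL, with 10% DMSO/water as vehicle; tactile allodynia measured by von Frey and compared with vehicle over time.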

Assay [5] concerns Rattus norvegicus. Kind of assay: Antinociceptive activity in Sprague-Dawley rat assessed as […] at 10 ug/5 uL administered intrathecally. Format: functional, organism-based. A digest of the protocol:
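Non-injured rats given intrathecal 10 µg/5 µL in 10% DMSO/90% distilled water; hind paw withdrawal latency to radiant heat (Hargreaves) read 15 min after injection and compared with vehicle.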

Chain of Substance-P receptor (Cavia porcellus) (P30547 whole entry): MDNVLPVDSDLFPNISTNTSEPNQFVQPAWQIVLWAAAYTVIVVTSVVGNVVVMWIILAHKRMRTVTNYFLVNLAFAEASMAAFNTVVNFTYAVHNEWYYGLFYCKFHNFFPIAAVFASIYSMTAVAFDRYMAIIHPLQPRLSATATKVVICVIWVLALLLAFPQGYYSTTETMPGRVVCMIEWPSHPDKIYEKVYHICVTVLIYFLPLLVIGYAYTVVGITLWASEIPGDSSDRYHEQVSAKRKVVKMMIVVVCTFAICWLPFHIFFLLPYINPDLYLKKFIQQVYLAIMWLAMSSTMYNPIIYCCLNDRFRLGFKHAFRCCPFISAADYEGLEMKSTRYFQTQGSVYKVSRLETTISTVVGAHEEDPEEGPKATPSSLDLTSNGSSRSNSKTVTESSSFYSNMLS
Chain of Substance-P receptor (P25103 whole entry): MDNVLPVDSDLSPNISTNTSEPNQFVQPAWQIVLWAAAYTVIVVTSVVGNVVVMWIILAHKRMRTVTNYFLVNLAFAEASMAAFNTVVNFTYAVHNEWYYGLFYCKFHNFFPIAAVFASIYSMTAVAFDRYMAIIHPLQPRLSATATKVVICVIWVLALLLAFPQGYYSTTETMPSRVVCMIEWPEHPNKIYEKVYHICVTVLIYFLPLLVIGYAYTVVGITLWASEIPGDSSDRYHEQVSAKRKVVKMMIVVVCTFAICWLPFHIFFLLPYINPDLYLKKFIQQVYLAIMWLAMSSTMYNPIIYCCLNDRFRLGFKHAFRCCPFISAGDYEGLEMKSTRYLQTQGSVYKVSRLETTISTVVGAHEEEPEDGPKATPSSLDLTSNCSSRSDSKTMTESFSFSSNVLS
Chain of Mu-type opioid receptor (Cavia porcellus) (P97266 whole entry): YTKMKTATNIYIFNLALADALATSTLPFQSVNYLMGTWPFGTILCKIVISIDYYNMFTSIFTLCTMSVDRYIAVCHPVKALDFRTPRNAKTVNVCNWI

For orientation: Ki means a measure of affinity in units of concentration, obtained from inhibition or displacement. Regarding `CSCC[C@H](NC(=O)[C@H](Cc1ccccc1)NC(=O)CNC(=O)[C@@H](C)NC(=O)[C@@H](N)Cc1ccc(O)cc1)C(=O)NC(C)(C)C(=O)N[C@@H](CC(C)C)C(=O)N[C@@H](Cc1c[nH]c2ccccc12)C(=O)OCc1cc(C(F)(F)F)cc(C(F)(F)F)c1`, the Ke in assay [1] amounted to 12 nM. The molecule further showed a Ki at Substance-P receptor of 0.12 nM.
Broadly, the inhibition is the relative decrease from the control value, in per cent. `CSCC[C@H](NC(=O)[C@H](Cc1ccccc1)NC(=O)CNC(=O)[C@@H](C)NC(=O)[C@@H](N)Cc1ccc(O)cc1)C(=O)N1CCC[C@@H]1C(=O)N[C@@H](CC(C)C)C(=O)N[C@@H](Cc1c[nH]c2ccccc12)C(=O)OCc1cc(C(F)(F)F)cc(C(F)(F)F)c1`: the Ke in assay [1] is 29 nM. In addition, the inhibition in assay [2] was determined as 25%.
As for `CSCC[C@H](NC(=O)[C@H](Cc1ccccc1)NC(=O)CNC(=O)[C@@H](C)NC(=O)[C@@H](N)Cc1ccc(O)cc1)C(=O)NC1(C(=O)N[C@@H](CC(C)C)C(=O)N[C@@H](Cc2c[nH]c3ccccc23)C(=O)OCc2cc(C(F)(F)F)cc(C(F)(F)F)c2)CCCC1`, the Ke in assay [1] came to 2 nM.
As to `C[C@@H](NC(=O)[C@@H](N)Cc1ccc(O)cc1)C(=O)NCC(=O)N[C@@H](Cc1ccccc1)C(=O)N1CCCC1C(=O)N[C@@H](Cc1c[nH]c2ccccc12)C(=O)OCc1cc(C(F)(F)F)cc(C(F)(F)F)c1` (single isomer, unassigned), the Ke in assay [1] stood at 1.8 nM.
As to `C[C@@H](NC(=O)[C@@H](N)Cc1ccc(O)cc1)C(=O)NCC(=O)N[C@@H](Cc1ccccc1)C(=O)NCC(=O)N[C@@H](Cc1c[nH]c2ccccc12)C(=O)OCc1cc(C(F)(F)F)cc(C(F)(F)F)c1` (H-Y[dA]GFGW-{OBzl(3,5-(CF3)2)}), in the assay with Rattus norvegicus [3], the result was inactive. Further, the Activity result in the assay on Rattus norvegicus [4] is “Dose-dependent effect”. The result in the assay with Rattus norvegicus [5] was Active. The Ke in assay [1] is 59 nM.
For `CSCC[C@H](NC(=O)[C@H](Cc1ccccc1)NC(=O)CNC(=O)[C@@H](C)NC(=O)[C@@H](N)Cc1ccc(O)cc1)C(=O)N[C@@H](C)C(=O)N[C@@H](CC(C)C)C(=O)N[C@@H](Cc1c[nH]c2ccccc12)C(=O)OCc1cc(C(F)(F)F)cc(C(F)(F)F)c1` (H-Y[dA]GFMALW-{OBzl(3,5-(CF3)2)}), the Ke in assay [1] is 380 nM.
In the case of `CC(C)C[C@H](NC(=O)[C@H](Cc1ccccc1)NC(=O)CNC(=O)[C@@H](C)NC(=O)[C@@H](N)Cc1ccc(O)cc1)C(=O)N[C@@H](Cc1c[nH]c2ccccc12)C(=O)OCc1cc(C(F)(F)F)cc(C(F)(F)F)c1` (H-Y[dA]GFLW-{OBzl(3,5-(CF3)2)}), the Ke in assay [1] came out at 2 nM.
